Here are results for 19 compounds from PubChem BioAssay.

Each structure is given as a SMILES string. A number with no mark means an inactive call. Results filed as inconclusive are left out. Active and inactive are the calls of the source.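 Rule for the calls, unless noted: active = viability at or below 27.92% in each of two runs, the all-compound median minus 4 SD; inconclusive = no clear call, values can overlap the other calls; inactive = the rest.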

The nature of assay [1]: S. cerevisiae growth inhibition in permissive medium (OD615), pilot counter-assay for S. cerevisiae lifespan shortening project, permissive growth control (AID 705;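 active = growth inhibition above 25% in both replicates, a cutoff set 3 SD above the mean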). The note with it: OD615, 24 h, at 10 µM, hits give high values. An outline of the steps: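 Test system: Saccharomyces cerevisiae strain carrying genetically modified DeaD replicative-lifespan system; buffer or medium: SC raffinose/galactose permissive medium; dosing: one dose 10 µM, DMSO 0.25% final; times: 24 h exposure, 30 °C; measured by: OD at 615 nm; read-out basis: growth inhibition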

Assay [2] in a line: S. cerevisiae growth inhibition in restrictive medium, OD615, pilot screen, restrictive growth control, yeast lifespan reduction project (AID 706;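 active = growth inhibition above a set limit, 3 SD over mean compound inhibition, in both replicates, cut at about 43% in these data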;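 note: modified DeaD lifespan yeast strain shifted to restrictive glucose medium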). The conditions noted are these: OD615, 48 h, at 10 µM, hits give high values. Summed up: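 material = engineered S. cerevisiae DeaD strain | buffer or medium = glucose-based CSMM-D restrictive medium | dosing = one concentration, 10 µM final, 0.25% DMSO | schedule = 4 h pre-growth plus 48 h compound exposure, 30 °C | detection = OD615 absorbance reading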

Assay [3] in a line: viability of HCT116 without oncogenic beta-catenin – human colon tumor cells, pilot screen (AID 823;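 active = cell viability at or below a set limit in both duplicate runs, the limit being the all-compound median minus 4 SD, cut at about 23% in these data, passing the limit was not always enough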;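 note: 0% = wells killed by 20 µM Hyamine and 100% = untreated DMSO cell wells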). The conditions noted are these: HCT116 beta-catenin knockout viability, CellTiter-Glo, 60 h; at 10 µM; hits give low values.
A short description of assay [4]: viability of PTEN-null HCT116 cells – cell-based, HCT116 clonal line, CellTiter-Glo, pilot screen (AID 824).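 Note: 0% = 20 µM Hyamine control and 100% = vehicle cell control.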 The conditions noted are these: HCT116 PTEN-deleted viability, 60 h, at 10 µM, hits give low values.
Assay [5] can be described thus: RAM pathway blockade in budding yeast – dse1pr::URA3 reporter, 5-FOA selection, pilot screen (AID 869;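 active = inhibition over a set limit, the all-compound mean plus 3 SD, in both replicate runs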;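 note: 0% = DMSO wells with no growth and 100% = 10 µM 1-NA-PP1 with full growth; RAM network block rescues cells from 5-FOA so hits raise OD615 growth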). The conditions noted are these: S. cerevisiae dse1pr::URA3 5-FOA growth, OD615, 2 d; at 10 µM; hits give high values; strain carries analog-sensitive mutant Cbk1 kinase.
Assay [6] in a line: RAM signaling pathway blockade in yeast – S. cerevisiae, Pdr1DBD-CYC8 efflux-inhibited sensitized strain, primary screen (AID 1298;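 active = RAM network inhibition above 8.4% in each of two replicates, 3 SD over the compound average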;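 note: 0% = DMSO untreated cells without growth and 100% = 10 µM 1-NA-PP1 full growth; higher means more yeast growth rescued from 5-FOA killing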). The conditions noted are these: S. cerevisiae cbk1-as DSE1-URA3 strain, 5-FOA growth OD615, 2 d; at 50 µM; hits give high values.
Assay [7] in a line: doxorubicin toxicity protection in MRP-1 cells – H69AR cells, CellTiter-Glo, duplicate, MRP-1 activator project, pilot screen (AID 807;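 active = viability increase at or above a cutoff of the median across tested compounds plus 3 SD, cut at about 8.5% in these data, passing the limit was not always enough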;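 note: compound pretreatment 18-22 h then 72 h combined with doxorubicin; 0% = doxorubicin alone and 100% = vehicle without doxorubicin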). The note with it: H69AR viability with doxorubicin, CellTiter-Glo luminescence; at 10 µM; hits give high values.

Turning to `Cc1ccc(Cl)cc1N1CCN(C(=O)c2cc3c(=O)n(C)c4ccccc4c3n2C)CC1`, the growth inhibition in assay [1] was -2.52%; in assay [2], 9.03%. The viability in assay [3] is 20.4% (active); in assay [4], 23.5% (active). For the same compound, the inhibition in assay [5] is 1.74%. Further, the RAM network inhibition in assay [6] is 2.44%.
For the compound `COc1ccccc1C1CC(c2ccc(Cl)cc2Cl)Nc2nc(N)nn21` (centres undefined), the growth inhibition is -5.97% in assay [1] and 25.2% in assay [2]. The figures for the viability in assay [3] and in assay [4] were 86.1% and 85%, respectively. For the same compound, in assay [5], the inhibition is 1.62%. The RAM network inhibition in assay [6] was 7.09%.
Consider `CCc1ccc(NC(=O)Cn2c(=O)oc3cc(S(=O)(=O)N4CCOCC4)ccc32)cc1`, for which the growth inhibition in assay [1] was -11%; in assay [2] it was -13.3%. For the same compound, the viability is 99.8% in assay [3] and 89.2% in assay [4]. Also, the inhibition in assay [5] was 1.83%. The RAM network inhibition in assay [6] is 8.19%.
`CCOc1ccc2nc3ccc4[nH]onc4c3c2c1`: the figures for the growth inhibition in assay [1] and in assay [2] were 0.485% and 1.57%, respectively. In addition, the viability in assay [3] was 74.8%; in assay [4] it was 66.5%. The inhibition in assay [5] was 2.8%. Also, the RAM network inhibition in assay [6] was 6.1%.
With `Oc1c(C(c2cccs2)N2CCN(c3cccc(Cl)c3)CC2)sc2ncnn12` (centres undefined), the growth inhibition in assay [1] was -8.2%; in assay [2], 5.16%. Besides, the viability in assay [3] was 88.1%; in assay [4], 90.5%. Moreover, the inhibition in assay [5] is 1.94%. Moreover, the RAM network inhibition in assay [6] is 3.42%.
As for `S=C(Nc1ccccn1)c1ccccn1`, the growth inhibition in assay [1] is 7.06%. The viability increase in assay [7] was -8.21%. Further, the viability in assay [3] is 2.08% (active); in assay [4], 0.72% (active). Also, in assay [5], the inhibition was 1.43%. Besides, the RAM network inhibition in assay [6] was 3.64%.
Consider `O=C(CSc1ccc2nnc(-c3ccc(Cl)cc3)n2n1)N1CCCC1`, for which the growth inhibition in assay [1] is -1.01%. Moreover, the viability increase in assay [7] is -3.12%. Also, the viability is 86.3% in assay [3] and 93.1% in assay [4]. In assay [5], the inhibition is 1.32%. Further, the RAM network inhibition in assay [6] is 4.24%.
In the case of `O=C(O)c1cc2c(s1)-c1ccccc1OC2`, in assay [1], the growth inhibition is 6.14%. Moreover, the viability increase in assay [7] was -4.32%. In addition, the viability in assay [3] is 96.9%; in assay [4] it was 98.7%. Also, the inhibition in assay [5] is 0.165%. Further, in assay [6], the RAM network inhibition is -2.9%.
Regarding `Cc1cccc(N2CCN(C(=O)c3cc4c(=O)n(C)c5ccccc5c4n3C)CC2)c1C`, the growth inhibition in assay [1] was -7.02%; in assay [2] it was -6.91%. Besides, the viability in assay [3] is 61.1%; in assay [4], 65.5%. Besides, the inhibition in assay [5] is 3.12%. Moreover, the RAM network inhibition in assay [6] is 1.49%.
As for `O=C(O)c1cccc(N2C(=O)C3CC=C(Cl)CC3C2=O)c1` (centres undefined), the growth inhibition is -4.4% in assay [1] and -10.2% in assay [2]. Further, the viability in assay [3] is 95.6%; in assay [4], 92.4%. Further, the inhibition in assay [5] was 1.16%. Moreover, the RAM network inhibition in assay [6] is 3.38%.
Turning to `COc1ccc(NC(=O)CSc2nnc(Cn3c(=O)sc4ccccc43)n2C)c(OC)c1`, the growth inhibition in assay [1] is 2.11%. Also, the viability increase in assay [7] is -4.82%. In addition, the viability was 101% in assay [3] and 92.7% in assay [4]. The inhibition in assay [5] was -0.285%. Further, the RAM network inhibition in assay [6] is 1.01%.
On to `CN(C)S(=O)(=O)c1ccc(S(=O)(=O)N2CCN(CCC#N)CC2)cc1`, for which the growth inhibition in assay [1] was -0.96%; in assay [2] it was 2.05%. Moreover, the viability in assay [3] was 102%; in assay [4] it was 101%. Also, in assay [5], the inhibition is 0.005%. Moreover, the RAM network inhibition in assay [6] is -1.81%.
Take `Cc1noc(/C=C/N(C)C)c1S(=O)(=O)N1CCCC(C(=O)NC2CCCCC2C)C1` (centres undefined): the values for the growth inhibition in assay [1] and in assay [2] were -2.76% and -6.36%, respectively. The viability in assay [3] is 87.1%; in assay [4] it was 83.2%. Moreover, the inhibition in assay [5] was 1.89%. Moreover, the RAM network inhibition in assay [6] was 7.7%.
For `COC(=O)Cn1c(=NC(=O)CSC(C)=O)sc2ccccc21`, the growth inhibition in assay [1] was 4.79%. Further, the viability increase in assay [7] was -1.9%. Besides, the viability in assay [3] was 98.5%; in assay [4], 101%. Further, the inhibition in assay [5] is 2.89%. In addition, the RAM network inhibition in assay [6] was 5.91%.
Take `Cc1cccc(N(C)c2cc(C)nc3nc(C)nn23)c1`: the growth inhibition is -14.5% in assay [1] and -6.39% in assay [2]. In addition, the viability in assay [3] is 64.8%; in assay [4] it was 53.3%. In addition, the inhibition in assay [5] is 2.03%. Moreover, the RAM network inhibition in assay [6] is 5.5%.
Turning to `Cc1ccc(N2C(=O)Nc3ccc(Br)cc3C2(O)C(=O)NCCCN(C)C)cc1C` (centres undefined), the growth inhibition in assay [1] was -7.06%; in assay [2], -9.65%. In addition, the viability in assay [3] is 91.7%; in assay [4] it was 98.7%. The inhibition in assay [5] was 0.615%. In addition, the RAM network inhibition in assay [6] was 3.58%.
For the compound `Cn1c(C(=O)N2CCC(C(=O)N3CCN(Cc4ccc5c(c4)OCO5)CC3)CC2)cc2sccc21`, the growth inhibition in assay [1] is -9.98%. Also, the viability increase in assay [7] was -2.38%. In addition, the viability in assay [3] was 70.9%; in assay [4] it was 71.1%. In assay [5], the inhibition is 1.03%. For the same compound, the RAM network inhibition in assay [6] is 3.95%.
As to `Brc1ccc(CSc2ncn[nH]2)cc1`, the growth inhibition in assay [1] is -0.435%; in assay [2] it was 12.1%. For the same compound, the viability in assay [3] and in assay [4] was 95.3% each time. In assay [5], the inhibition is 0.94%. Further, the RAM network inhibition in assay [6] was 0.27%.
For `O=c1c2ccccc2[nH]c(=S)n1Cc1cccnc1`, the growth inhibition in assay [1] was 6.04%. The viability increase in assay [7] was -0.83%. For the same compound, the viability is 103% in assay [3] and 92.5% in assay [4]. Besides, the inhibition in assay [5] is -0.605%. In addition, the RAM network inhibition in assay [6] is 1.73%.
